Test results reported in publication PMC7986984 (Brain, behavior, and immunity, 2020).
Where two headings read alike, the source gives them in different places.

Assays:
[1] = assay type: in vivo, mice; settings: male, mouse, plasma, po; for AUC: over 24 h
[2] = target: T1, aryl hydrocarbon receptor (AHR) (Homo sapiens, UniProt P35869); assay type: cell-based; settings: for dependence of the beneficial / anti-inflammatory activity on AHR signaling: LPS-challenged coculture with AHR antagonist TMF; for anti-inflammatory effects (TEER, cytotoxicity, kynurenine, Il-1β gene expression), correlated to Cyp1a1 mRNA expression: LPS-treated coculture, two concentrations (Table S8)
T1 sequence (P35869 11-848): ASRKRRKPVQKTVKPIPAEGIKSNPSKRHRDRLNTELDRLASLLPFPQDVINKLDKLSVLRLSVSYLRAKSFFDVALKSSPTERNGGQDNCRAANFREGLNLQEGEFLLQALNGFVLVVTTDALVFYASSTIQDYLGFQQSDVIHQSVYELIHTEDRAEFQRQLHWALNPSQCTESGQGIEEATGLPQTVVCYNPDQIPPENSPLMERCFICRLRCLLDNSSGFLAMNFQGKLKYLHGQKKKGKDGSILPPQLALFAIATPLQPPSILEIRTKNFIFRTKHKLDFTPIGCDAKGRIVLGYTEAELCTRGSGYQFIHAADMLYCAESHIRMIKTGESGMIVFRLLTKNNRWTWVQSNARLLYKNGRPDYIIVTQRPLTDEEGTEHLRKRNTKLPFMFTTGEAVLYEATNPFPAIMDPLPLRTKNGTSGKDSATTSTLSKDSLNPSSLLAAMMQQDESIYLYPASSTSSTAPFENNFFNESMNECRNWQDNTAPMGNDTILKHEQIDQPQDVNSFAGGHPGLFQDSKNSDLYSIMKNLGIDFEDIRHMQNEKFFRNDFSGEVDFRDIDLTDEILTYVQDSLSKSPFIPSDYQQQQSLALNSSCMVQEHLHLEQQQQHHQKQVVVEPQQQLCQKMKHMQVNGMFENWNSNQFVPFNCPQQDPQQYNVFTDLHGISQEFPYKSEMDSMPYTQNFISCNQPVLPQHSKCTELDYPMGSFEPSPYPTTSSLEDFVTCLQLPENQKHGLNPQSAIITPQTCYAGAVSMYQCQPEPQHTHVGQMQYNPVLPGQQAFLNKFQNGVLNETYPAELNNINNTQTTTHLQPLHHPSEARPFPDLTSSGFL
Procedure, shortened: (§1)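 Caco-2 grown 18 days on 8 μm transwells to TEER 500 ohm×cm2, set over THP-1 differentiated with PMA (15 nM, 48 h). Pretreatment 24 h with fermented supernatant (50 μL/1 mL) or metabolites (250 ng/mL), with or without AHR antagonist TMF. Challenge with LPS 1 μg/ml, IFN-γ and ATP in both compartments. Read-outs: TEER before and after; kynurenine by chemical assay, % control; IL-1β by ELISA, fold over untreated. n = 4 wells; t-test.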

[3] = tested on: Kynurenine; assay: Kynurenine production; assay type: cell-based, human; settings: LPS +, metabolites 250 ng/mL
Procedure, shortened: as §1

[4] = tested on: IL-1β; assay: IL-1β production; assay type: cell-based, human; settings: LPS +, ELISA, metabolites 250 ng/mL
Procedure, shortened: as §1

[5] = tested on: THP-1 cells; assay: qPCR gene expression in THP-1 cells of the LPS-challenged coculture; assay type: cell-based, human; settings: TMF-treated vs. untreated
[6] = assay type: in vivo, mice; settings: male, mouse, brain, po; for AUC: over 24 h; for Cmax: n = 6 +/- SEM
[7] = tested on: Caco-2 / THP-1 coculture; assay: Transepithelial electrical resistance; assay type: cell-based, human; settings: LPS +, TMF + (AHR antagonist); metabolites 250 ng/mL
Procedure, shortened: as §1

[8] = TMF −, fold change from untreated controls

SMILES	AUC ([1]; Chronic BDPP) [ng·h/mL]	AUC ([1]; Chronic Synbiotic) [ng·h/mL]	Tmax ([1]; Chronic BDPP) [min]	Tmax ([1]; Chronic Synbiotic) [min]	dependence of the beneficial / anti-inflammatory activity on AHR signaling [2]	anti-inflammatory effects (TEER, cytotoxicity, kynurenine, Il-1β gene expression), correlated to Cyp1a1 mRNA expression [2]	Kynurenine (% Change) ([3]; TMF +)	IL-1β(Fold Change) ([4]; TMF +)	IL-1β(Fold Change) [4, 8]	Tlr4 expression in TMF-treated cultures [5]	AUC ([6]; Chronic BDPP) [ng·h/mL]	AUC ([6]; Chronic Synbiotic) [ng·h/mL]	Cmax ([6]; Chronic BDPP) [ng/mL]	Cmax ([6]; Chronic Synbiotic) [ng/mL]	Tmax ([6]; Chronic BDPP) [min]	Tmax ([6]; Chronic Synbiotic) [min]	TEER (% Control) [7] [% Control]	Kynurenine (% Change) ([3]; TMF −)
O=C(O)Cc1ccc(O)cc1 [4-HPAA, 4-Hydroxyphenylacetic acid]	3760	4460	30	18	abrogated by TMF	dose-dependent anti-inflammatory effects	120.7 ± 7.9	9.8 ± 0.4τ ^** Fold Change	5.2 ± 0.6τ Fold Change	suppressed	1350	1650	66.8 ± 4.7	108 ± 6.5	60	60	70.2 ± 2.0	–
O=C(O)CCc1ccc(O)cc1 [4-HPPA, 3-(4-Hydroxyphenyl)propionic acid]	406	2170	30	18	abrogated by TMF	dose-dependent anti-inflammatory effects	134.3 ± 3.2	9.1 ± 0.0τ ^** Fold Change	6.4 ± 0.3τ Fold Change	suppressed	–	–	–	–	–	–	72.3 ± 2.0	102.0 ± 2.2τ % Change
O=C(O)/C=C/c1ccc(O)c(O)c1 [CA, Caffeic acid]	52.8	51.4	18	18	abrogated by TMF	dose-dependent anti-inflammatory effects	144.1 ± 6.4	10.3 ± 0.3τ ^** Fold Change	4.0 ± 0.3τ Fold Change	suppressed	–	–	–	–	–	–	73.2 ± 0.9	98.6 ± 7.7τ % Change
O=c1c(O)c(-c2ccc(O)cc2)oc2cc(O)cc(O)c12 [KAMF, Kaempferol]	3.5	38.2	18	30	independent of AHR signaling	dose-dependent anti-inflammatory effects	131.7 ± 3.9	10.1 ± 0.7τ Fold Change	8.4 ± 0.2τ Fold Change	–	87.2	288	25.3 ± 9.6	23 ± 2.6	18	60	75.5 ± 2.1	151.0 ± 3.7 % Change
